We go through 2 compounds from ChEMBL document CHEMBL1687928, “Discovery, optimization, and pharmacological characterization of novel heteroaroylphenylureas antagonists of C-C chemokine ligand 2 function” (J Med Chem, 2011).

Values after ≈ are worked out from the molar mass of the structure shown. Active and inactive are the calls of the source. The rule behind the calls is not given here.

One series deals with THP-1. As to the kind of experiment: Cytotoxicity against human THP1 cells. It counts as cell-based.
Series [1] addresses T1, C-X-C chemokine receptor type 2 (Homo sapiens) (UniProt P25025).
T1 sequence (whole entry): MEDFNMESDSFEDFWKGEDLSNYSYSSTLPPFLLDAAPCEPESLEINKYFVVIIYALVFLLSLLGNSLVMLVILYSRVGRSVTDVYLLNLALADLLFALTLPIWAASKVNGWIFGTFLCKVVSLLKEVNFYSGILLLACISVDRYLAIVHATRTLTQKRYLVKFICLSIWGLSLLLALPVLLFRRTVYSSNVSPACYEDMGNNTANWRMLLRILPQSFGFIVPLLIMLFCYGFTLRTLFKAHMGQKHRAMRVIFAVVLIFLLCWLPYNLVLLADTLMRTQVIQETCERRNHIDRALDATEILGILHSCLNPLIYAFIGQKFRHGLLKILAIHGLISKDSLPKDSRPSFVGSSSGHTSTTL
It counts as cell-based. The conditions noted are these: neutrophils.

A short description of series [2]: Aqueous solubility of the compound at pH 7.4. The format is physicochemical.
The nature of series [3]: Aqueous solubility of the compound at pH 1.2. It counts as physicochemical.
Series [4] addresses T2, C5a anaphylatoxin chemotactic receptor 1 (Homo sapiens) (UniProt P21730).
T2 sequence (whole entry): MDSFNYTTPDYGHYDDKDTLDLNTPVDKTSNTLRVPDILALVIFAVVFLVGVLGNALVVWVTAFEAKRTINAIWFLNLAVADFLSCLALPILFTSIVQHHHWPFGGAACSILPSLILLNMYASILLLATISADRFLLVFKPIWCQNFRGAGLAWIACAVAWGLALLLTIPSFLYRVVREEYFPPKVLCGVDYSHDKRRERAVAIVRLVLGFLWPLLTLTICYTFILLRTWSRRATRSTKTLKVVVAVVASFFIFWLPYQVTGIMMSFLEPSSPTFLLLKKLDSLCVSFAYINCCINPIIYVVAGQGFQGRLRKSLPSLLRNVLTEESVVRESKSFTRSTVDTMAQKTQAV
The format is cell-based. Conditions: CHO.

For series [5], the target named is C-C chemokine receptor type 2 (Homo sapiens) (UniProt P41597). It counts as cell-based. The conditions noted are these: THP-1.
Sequence of C-C chemokine receptor type 2 (Homo sapiens) (P41597 whole entry, looked up): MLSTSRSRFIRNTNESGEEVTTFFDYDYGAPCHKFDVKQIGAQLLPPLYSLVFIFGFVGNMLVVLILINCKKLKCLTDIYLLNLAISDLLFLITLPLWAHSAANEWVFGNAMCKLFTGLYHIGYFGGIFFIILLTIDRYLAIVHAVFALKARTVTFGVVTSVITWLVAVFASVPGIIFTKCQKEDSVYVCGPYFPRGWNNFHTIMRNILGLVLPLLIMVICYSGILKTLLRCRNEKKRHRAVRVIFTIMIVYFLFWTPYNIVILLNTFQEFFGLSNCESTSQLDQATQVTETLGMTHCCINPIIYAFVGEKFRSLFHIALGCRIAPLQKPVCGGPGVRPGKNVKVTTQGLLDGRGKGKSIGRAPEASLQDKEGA
Series [6] has as its target T3, C-X-C chemokine receptor type 1 (Homo sapiens) (UniProt P25024).
T3 sequence (whole entry): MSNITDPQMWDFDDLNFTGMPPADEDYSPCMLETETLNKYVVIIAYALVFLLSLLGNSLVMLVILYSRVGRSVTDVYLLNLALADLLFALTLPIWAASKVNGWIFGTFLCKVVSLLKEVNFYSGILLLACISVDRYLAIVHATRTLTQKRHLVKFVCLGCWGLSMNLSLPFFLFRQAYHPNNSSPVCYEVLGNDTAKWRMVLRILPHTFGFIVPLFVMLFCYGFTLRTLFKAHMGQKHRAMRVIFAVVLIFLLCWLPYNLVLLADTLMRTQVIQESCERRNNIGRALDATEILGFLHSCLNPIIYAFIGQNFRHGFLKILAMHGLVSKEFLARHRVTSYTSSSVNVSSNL
It counts as cell-based. The conditions noted are these: neutrophils.

For series [7], the target named is C-C chemokine receptor type 2 (Homo sapiens) (UniProt P41597). The format is cell-based. Conditions: HEK293.
For series [8] the target is unchanged. The series can be described thus: Antagonist activity at CCR2 in human THP1 cells assessed as inhibition of CCL2-induced calcium flux at 50 uM. The format is functional, cell-based. The conditions noted are these: THP-1. In a few lines: (§1)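 THP-1 cells in serum-free RPMI 1640 were loaded with 3 μM Fluo-3AM plus 0.1% F127 for 30 min at 37 °C. After washing, cells were resuspended at 5 × 10^6 cells/mL and kept at room temperature. They were pretreated 30 min with compound or DMSO, then stimulated with 100 ng/mL hCCL2. Fluorescence was read by flow cytometry at baseline for 15 s, then from 20 to 120 s. Inhibition is given as % of DMSO control.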

Series [9] has the same target. The series can be described thus: Antagonist activity at CCR2 in human THP1 cells assessed as inhibition of CCL2-induced calcium flux. The format is functional, cell-based. Conditions: THP-1. The method in brief: as §1

The CC50 is the concentration giving 50% cytotoxicity. Lower therefore signals greater toxicity to the cells. The term solubility denotes the concentration that dissolves in the medium under given conditions. Lower therefore signals a poorly soluble substance. As to `Cc1nn(C)c2ncc(C(=O)NC(=O)Nc3ccc(F)c(C(F)(F)F)c3)cc12`, in the series on THP-1, the CC50 is more than 50 µM. The result in series [1], in series [4], in series [5], in series [6] and in [7] was inactive. For the same compound, the solubility in [2] was found to be 5 µg/mL (≈ 12.6 µM); in [3], 3.9 µg/mL (≈ 9.87 µM).
Compound `O=C(NC(=O)c1ccc2c(c1)OCO2)Nc1ccc(O)c(Cl)c1` gave a CC50 in the series with THP-1 of more than 50 µM. In addition, in series [8], the outcome was Active. Besides, the result in series [5] and in series [7] was inactive. The Activity result in series [9] is “Dose-dependent effect”.
